Measured values as given in ChEMBL document CHEMBL3272280, “Prostaglandin isosteres. 1. (8-Aza-, 8,10-diaza-, and 8-aza-11-thia)-9-oxoprostanoic acids and their derivatives” (J Med Chem, 1977).

Legend:
Rattus norvegicus = species on record: Rattus norvegicus; assay: Displacement of [3H-PGE1] from Sprague-Dawley rat kidney prostaglandin receptor after 60 mins by scintillation counting analysis
Procedure, shortened: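 Kidney plasma membrane binding fraction from male rats (120-150 g); 125 μg of it incubated with 0.4 ng [3H]-PGE1 and test compound, 60 min, 37 °C. Diluted with 0.01 M Tris HCl-saline pH 7.5, bound label collected by filtration, rinsed, counted by liquid scintillation. Duplicate runs at each of three concentrations.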

Mus musculus [1] = species on record: Mus musculus; assay: Binding affinity to prostaglandin receptor in Charles River CD-1 mouse ovary assessed as increase in cAMP accumulation using [8-14C]adenine at 25 ug/ml after 30 mins relative to control; type: tissue-based; details: Female gonad
Procedure, shortened: (§1)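 Virgin female mice over 70 days old; three ovaries per tube (15-25 mg), denuded of fat, preincubated 60 min at 37 °C in aerated Krebs-Ringer phosphate buffer pH 7.2 with 1 μCi [8-14C]adenine to label ATP. Then 0.2 mL 0.05 M theophylline in 0.15 M NaCl plus compound in 0.1 mL Me2SO added; 30 min, 37 °C. TCA stop, homogenization, [14C]-cAMP isolated including paper chromatography.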

Mus musculus [2] = species on record: Mus musculus; assay: Binding affinity to prostaglandin receptor in Charles River CD-1 mouse ovary assessed as increase in cAMP accumulation using [8-14C]adenine at 100 ug/ml after 30 mins relative to control; type: tissue-based; details: Female gonad; procedure, shortened: as §1
[3] = Retardation factor, Rf of the compound; type: physicochemical
Procedure, shortened: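 Thin-layer chromatography on SiO2 plates; eluent A, CHCl3-CH3OH-HOAc (98:1:1), other eluents as designated.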

Mus musculus [4] = species on record: Mus musculus; assay: Binding affinity to prostaglandin receptor in Charles River CD-1 mouse ovary assessed as increase in cAMP accumulation using [8-14C]adenine at 200 ug/ml after 30 mins relative to control; type: tissue-based; details: Female gonad; procedure, shortened: as §1
Mus musculus [5] = species on record: Mus musculus; assay: Binding affinity to prostaglandin receptor in Charles River CD-1 mouse ovary assessed as increase in cAMP accumulation using [8-14C]adenine at 50 ug/ml after 30 mins relative to control; type: tissue-based; details: Female gonad; procedure, shortened: as §1
Mus musculus [6] = species on record: Mus musculus; assay: Binding affinity to prostaglandin receptor in Charles River CD-1 mouse ovary assessed as increase in cAMP accumulation using [8-14C]adenine at 1 ug/ml after 30 mins relative to control; type: tissue-based; details: Female gonad; procedure, shortened: as §1
Mus musculus [7] = species on record: Mus musculus; assay: Binding affinity to prostaglandin receptor in Charles River CD-1 mouse ovary assessed as increase in cAMP accumulation using [8-14C]adenine at 10 ug/ml after 30 mins relative to control; type: tissue-based; details: Female gonad; procedure, shortened: as §1
Mus musculus [8] = species on record: Mus musculus; assay: Binding affinity to prostaglandin receptor in Charles River CD-1 mouse ovary assessed as increase in cAMP accumulation using [8-14C]adenine at 0.1 ug/ml after 30 mins relative to control; type: tissue-based; details: Female gonad; procedure, shortened: as §1
Mus musculus [9] = species on record: Mus musculus; assay: Binding affinity to prostaglandin receptor in Charles River CD-1 mouse ovary assessed as increase in cAMP accumulation using [8-14C]adenine at 0.01 ug/ml after 30 mins relative to control; type: tissue-based; details: Female gonad; procedure, shortened: as §1
Mus musculus [10] = species on record: Mus musculus; assay: Binding affinity to prostaglandin receptor in Charles River CD-1 mouse ovary assessed as increase in cAMP accumulation using [8-14C]adenine at 0.05 ug/ml after 30 mins relative to control; type: tissue-based; details: Female gonad; procedure, shortened: as §1
[11] = Dissociation constant, pKa of the compound; type: physicochemical

Row | SMILES | Activity (Rattus norvegicus) | fold change (FC) (Mus musculus [1]) | fold change (FC) (Mus musculus [2]) | Rf [3] | fold change (FC) (Mus musculus [4]) | fold change (FC) (Mus musculus [5]) | fold change (FC) (Mus musculus [6]) | fold change (FC) (Mus musculus [7]) | fold change (FC) (Mus musculus [8]) | fold change (FC) (Mus musculus [9]) | fold change (FC) (Mus musculus [10]) | pKa [11]
1 | CCCCCCCCc1c[nH]c(=O)n1CCCCCCC(=O)O | 19.6 µgequiv | 5 | 9 | 0.84 | – | – | – | – | – | – | – | –
2 | CCCCCC(O)CCCC(CCCCCCC(=O)O)C(C)=O (configuration not stated) | 833 ngequiv | 14 | 23 | – | 16 | 16 | 2 | 11 | – | – | – | –
3 | CCCCCC(O)CCCC(CCCCCCC(=O)O)S(C)(=O)=O (configuration not stated) | – | 27 | 38 | – | – | – | 14 | 24 | 2 | – | – | –
4 | CCCCC[C@H](O)/C=C/[C@H]1[C@H](O)CC(=O)[C@@H]1CCCCCCC(=O)O | 1 ngequiv | 62 | 62 | – | – | – | 54 | 60 | 29 | 8 | 25 | –
5 | CCCCC[C@H](O)CC[C@H]1CCC(=O)[C@@H]1CCCCCCC(=O)O | – | 26 | – | – | – | 19 | 10 | 25 | – | – | – | –
6 | CCCCCC(O)CCC1CCC(=O)N1CCCCCCC(=O)O (mixture of isomers) | 4.6 µgequiv | 8 | 18 | 0.15 | – | – | 0.9 | – | – | – | – | 5.25
7 | CCCCCC(O)CCC1SCC(=O)N1CCCCCCC(=O)O (mixture of isomers) | 0.39 µgequiv | 8 | 25 | 0.12 | – | – | 1.4 | – | – | – | – | –
8 | CCCCCC(O)CCC1N(CCCCCCC(=O)O)C(=O)CS1(=O)=O (mixture of isomers) | 0.06 µgequiv | 27 | 37 | 0.24 | – | – | 5 | 23 | – | – | – | –
9 | O=C(O)CCCCCCN1C(=O)CS(=O)(=O)C1CCC(O)COc1ccc(F)cc1 (mixture of isomers) | – | 2 | 7 | 0.13 | – | – | – | – | – | – | – | –
10 | CCCCCCCCC1CCC(=O)N1CCCCCCC(=O)O (racemic) | 8.3 µgequiv | 8 | 13 | 0.25 | – | – | 0.7 | – | – | – | – | –
11 | CCCCCCCCC1C(=O)NC(=O)N1CCCCCCC(=O)O (racemic) | 5 µgequiv | 3 | 6 | 0.2 | – | – | – | – | – | – | – | –
